≈ marks a conversion by molar mass, not a printed value.
Assays:
cruzain = cruzain (Trypanosoma cruzi, UniProt P25779); assay: Cruzain enzymatic assay in 96-well plate format; type: biochemical; details: secondary assays performed at UCSF
How it was run: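 Recombinant cruzain (4 nM final) in 100 mM sodium acetate pH 5.5, 5 mM DTT, 0.001% Triton X-100, preincubated 5 min at room temperature with test compound in DMSO. Reaction started with Z-Phe-Arg-AMC (10 μM). AMC release was followed as the rate of fluorescence increase (ex 355, em 460 nm). DMSO-only wells served as uninhibited control. IC50 was obtained by curve fitting.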

[1] = system: Trypanosoma brucei brucei strain 221; assay: Trypanosoma brucei brucei assay; type: cell-based; details: for MIC50: Trypanosoma brucei, 48 h, read-out: Tbb MIC50; for trypanocidal activity against T. brucei: up to 100 μM
[2] = system: Y strain T. cruzi trypomastigotes; assay: Trypanosoma cruzi assay in infected J774 macrophages; type: cell-based; details: for activity against T. cruzi: 27 days treatment; for effect against the T. cruzi parasite in cell culture: infected macrophages
J774 macrophages = assay: Compound toxicity for host macrophages in the T. cruzi assay; type: cell-based; details: 5 μM

cruzain, sequence (P25779 123-337 limits assumed): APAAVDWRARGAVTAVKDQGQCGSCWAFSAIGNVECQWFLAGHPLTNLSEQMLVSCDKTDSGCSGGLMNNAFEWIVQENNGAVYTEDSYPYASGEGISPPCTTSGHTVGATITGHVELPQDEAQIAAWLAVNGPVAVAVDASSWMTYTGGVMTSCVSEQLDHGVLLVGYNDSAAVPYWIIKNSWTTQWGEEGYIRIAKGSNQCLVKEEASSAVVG

With `CCOc1nc(C#N)nc(N2CCCCC2)n1` [Compound 3] the “IC50 values (in words)” value (cruzain) was “mid-nanomolar”, the MIC50 [1] was over 100 µM and the “trypanocidal activity against T. brucei” value [1] was “no trypanocidal activity”.

In the case of `N#Cc1nc(N)nc(N(c2ccccc2)c2ccccc2)n1` [Compound 4], the “IC50 values (in words)” value (cruzain) is reported as “mid-nanomolar”, the MIC50 [1] is reported as over 100 µM and the “trypanocidal activity against T. brucei” value [1] is reported as “no trypanocidal activity”.

Compound `N#Cc1nc(Nc2cccc([N+](=O)[O-])c2)nc(NC2CCCC2)n1` [Compound 20] has an MIC50 [1] of 100 µM (≈ 32.5 µg/mL).

`N#Cc1nc(Nc2cccc(F)c2)nc(NC2CCCC2)n1` [Compound 21] gave an MIC50 [1] of 100 µM (≈ 29.8 µg/mL).

`N#Cc1nc(Nc2cccc(Cl)c2)nc(NC2CCCC2)n1` [Compound 22] was tested, and the “activity against T. cruzi” value ([2]; 5 μM) was “inactive”, the “effect against the T. cruzi parasite in cell culture” value (“effect against the T. cruzi parasite” for short) [2] was “no effect” and the MIC50 [1] was 6 µM (≈ 1.89 µg/mL).

In the case of `N#Cc1nc(Nc2cccc(Br)c2)nc(NC2CCCC2)n1` [Compound 23], the “effect against the T. cruzi parasite” value [2] is reported as “no effect”, the toxicity against macrophages (J774 macrophages) is reported as “toxic” and the MIC50 [1] is reported as 6 µM (≈ 2.16 µg/mL).

Compound `N#Cc1nc(Nc2ccc(F)cc2)nc(NC2CCCC2)n1` [Compound 24] has an MIC50 [1] of over 100 µM.

In the case of `Cc1cccc(Nc2nc(C#N)nc(NC3CCCC3)n2)c1` [Compound 25], the “activity against T. cruzi” value ([2]; 5 μM) is reported as “inactive”, the “effect against the T. cruzi parasite” value [2] is reported as “no effect” and the MIC50 [1] is reported as 25 µM (≈ 7.36 µg/mL).

`N#Cc1nc(Nc2ccc(Br)cc2)nc(NC2CCCC2)n1` [Compound 26] gave an MIC50 [1] of over 100 µM.

With `N#Cc1nc(Nc2cccc(-c3ccccc3)c2)nc(NC2CCCC2)n1` [Compound 27] the “activity against T. cruzi” value ([2]; 5 μM) was “inactive” and the MIC50 [1] was 25 µM (≈ 8.91 µg/mL).

With `N#Cc1nc(Nc2cccc(C(F)(F)F)c2)nc(NC2CCCC2)n1` [Compound 28] the “activity against T. cruzi” value ([2]; 5 μM) was “inactive” and the MIC50 [1] was 25 µM (≈ 8.71 µg/mL).

With `N#Cc1nc(Nc2cc(F)cc(F)c2)nc(NC2CCCC2)n1` [Compound 29, 4-(cyclopentylamino)-6-(3,5-difluorophenylamino)-1,3,5-triazine-2-carbonitrile] the toxicity against macrophages (J774 macrophages) was “toxic” and the MIC50 [1] was 6 µM (≈ 1.9 µg/mL).

For `N#Cc1nc(Nc2cc(Cl)cc(Cl)c2)nc(NC2CCCC2)n1` [Compound 30], the “activity against T. cruzi” value ([2]; 5 μM) was “inactive” and the MIC50 [1] was 25 µM (≈ 8.73 µg/mL).

`N#Cc1nc(NCC(F)F)nc(Nc2cc(F)cc(F)c2)n1` [Compound 31] gave an MIC50 [1] of 6 µM (≈ 1.87 µg/mL).

For `CCn1cnc2c(Nc3cc(F)cc(F)c3)nc(C#N)nc21` [Compound 32, 6-(3,5-difluorophenylamino)-9-ethyl-9H-purine-2-carbonitrile], the “activity against T. cruzi” value ([2]; 10 μM) was “inactive”, the “effect against the T. cruzi parasite” value [2] was “no effect” and the MIC50 [1] was 25 µM (≈ 7.51 µg/mL).

With `CCn1cnc2c(Nc3cccc(Cl)c3)nc(C#N)nc21` [Compound 35, 6-(3-chlorophenylamino)-9-ethyl-9H-purine-2-carbonitrile] the “activity against T. cruzi” value ([2]; 10 μM) was “inactive”, the “effect against the T. cruzi parasite” value [2] was “no effect” and the MIC50 [1] was 25 µM (≈ 7.47 µg/mL).

With `N#Cc1nc(Nc2cccc(Cl)c2)c2ncn(C3CCCC3)c2n1` [Compound 36] the “activity against T. cruzi” value ([2]; 10 μM) was “inactive”, the “effect against the T. cruzi parasite” value [2] was “no effect” and the MIC50 [1] was 100 µM (≈ 33.9 µg/mL).

For `CN1CCN(C(=O)N[C@@H](Cc2ccccc2)C(=O)N[C@H](/C=C/S(=O)(=O)c2ccccc2)CCc2ccccc2)CC1` [Compound K777, reference compound], the “activity against T. cruzi” value ([2]; 10 μM) was “cured cell infection”.
